Results taken from ChEMBL document CHEMBL2429794, “Tuning the antibacterial activity of amphiphilic neamine derivatives and comparison to paromamine homologues” (J Med Chem, 2013).
In brackets after ≈: the same amount, converted by molar mass.

Assays:
Staphylococcus aureus [1] = test: Antibacterial activity against vancomycin-resistant Staphylococcus aureus VRS2 after 24 hrs by geometric microdilution method; type: functional; details: VRS2, 24 h
Outline: (§1)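 Broth cultures were incubated in plates at 37 °C, and growth was read as absorbance at 650 nm after 1, 4, 7 and 24 h. Ampicillin (16 mg/L) was the positive control and DMSO the negative control. Each MIC (μg/mL) is the average of at least three determinations.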

Klebsiella pneumoniae = test: Antibacterial activity against Klebsiella pneumoniae ATCC 700603 after 24 hrs by geometric microdilution method; type: functional; details: ATCC 700603, 24 h
Staphylococcus aureus [2] = test: Antibacterial activity against 14- and 15-membered macrolide-resistant Staphylococcus aureus expressing MsrA efflux pump after 24 hrs by geometric microdilution method; type: functional; outline: as §1
Pseudomonas aeruginosa [3] = test: Antibacterial activity against Pseudomonas aeruginosa F03 expressing AAC6'-2A after 24 hrs by geometric microdilution method; type: functional; details: F03, 24 h
Acinetobacter lwoffii [4] = test: Antibacterial activity against Acinetobacter lwoffii AI.88-483 expressing APH3'-6A after 24 hrs by geometric microdilution method; type: functional; details: AI.88-483, 24 h
Staphylococcus aureus [5] = test: Antibacterial activity against fluoroquinolone-resistant Staphylococcus aureus 1199B expressing NorA efflux pump after 24 hrs by geometric microdilution method; type: functional; outline: as §1
Escherichia coli [6] = test: microbe, parasite or virus in culture; details: ATCC 25922, 24 h
Staphylococcus aureus [7] = test: microbe, parasite or virus in culture; details: ATCC 25923, 24 h
Pseudomonas aeruginosa [8] = test: Antibacterial activity against Pseudomonas aeruginosa ATCC 27853 after 24 hrs by geometric microdilution method; type: functional; details: ATCC 27853, 24 h
Staphylococcus aureus [9] = test: Antibacterial activity against Staphylococcus aureus expressing aminoglycoside-3'-O-phosphoryltransferase after 24 hrs by geometric microdilution method; type: functional; outline: as §1
Pseudomonas aeruginosa [10] = test: Antibacterial activity against Pseudomonas aeruginosa PA22 (PT629) expressing MexXY after 24 hrs by geometric microdilution method; type: functional
Staphylococcus aureus [11] = test: Antibacterial activity against healthcare-acquired methicillin-resistant Staphylococcus aureus ATCC 33592 after 24 hrs by geometric microdilution method; type: functional; details: ATCC 33592, 24 h; outline: as §1
Staphylococcus aureus [12] = test: Antibacterial activity against Staphylococcus aureus expressing aminoglycoside-6'-N-acetyltransferase/2''-O-phosphoryltransferase after 24 hrs by geometric microdilution method; type: functional; outline: as §1
Staphylococcus aureus [13] = test: Antibacterial activity against Staphylococcus aureus expressing aminoglycoside-[…] after 24 hrs by geometric microdilution method; type: functional; outline: as §1
Escherichia coli [14] = test: Antibacterial activity against Escherichia coli PAZ505H8101 expressing AAC6'-1B after 24 hrs by geometric microdilution method; type: functional; details: PAZ505H8101, 24 h
Acinetobacter lwoffii [15] = test: Antibacterial activity against Acinetobacter lwoffii ATCC 17925 after 24 hrs by geometric microdilution method; type: functional; details: ATCC 17925, 24 h
Escherichia coli [16] = test: Antibacterial activity against Escherichia coli L58058.1 expressing ANT2''-1A after 24 hrs by geometric microdilution method; type: functional; details: L58058.1, 24 h

| SMILES | MIC (Staphylococcus aureus [1]) [µg/mL] | MIC (Klebsiella pneumoniae) [µg/mL] | MIC (Staphylococcus aureus [2]) [µg/mL] | MIC (Pseudomonas aeruginosa [3]) [µg/mL] | MIC (Acinetobacter lwoffii [4]) [µg/mL] | MIC (Staphylococcus aureus [5]) [µg/mL] | MIC (Escherichia coli [6]) [µg/mL] | MIC (Staphylococcus aureus [7]) [µg/mL] | MIC (Pseudomonas aeruginosa [8]) [µg/mL] | MIC (Staphylococcus aureus [9]) [µg/mL] | MIC (Pseudomonas aeruginosa [10]) [µg/mL] | MIC (Staphylococcus aureus [11]) [µg/mL] | MIC (Staphylococcus aureus [12]) [µg/mL] | MIC (Staphylococcus aureus [13]) [µg/mL] | MIC (Escherichia coli [14]) [µg/mL] | MIC (Acinetobacter lwoffii [15]) [µg/mL] | MIC (Escherichia coli [16]) [µg/mL] |
| --- | --- | --- | --- | --- | --- | --- | --- | --- | --- | --- | --- | --- | --- | --- | --- | --- | --- |
| NC[C@H]1O[C@H](O[C@H]2[C@H](O)[C@@H](OCc3cccc4ccccc34)[C@H](N)C[C@@H]2N)[C@H](N)[C@@H](OCc2cccc3ccccc23)[C@@H]1OCc1cccc2ccccc12 | 16 (≈ 21.5 µM) | 128 (≈ 172 µM) | 2 (≈ 2.69 µM) | 8 (≈ 10.8 µM) | 128 (≈ 172 µM) | 4 (≈ 5.38 µM) | 8 (≈ 10.8 µM) | 1 (≈ 1.35 µM) | 8 (≈ 10.8 µM) | 2 (≈ 2.69 µM) | 8 (≈ 10.8 µM) | 4 (≈ 5.38 µM) | 4 (≈ 5.38 µM) | 4 (≈ 5.38 µM) | 2 (≈ 2.69 µM) | 2 (≈ 2.69 µM) | 16 (≈ 21.5 µM) |
| N[C@H]1[C@@H](O[C@H]2[C@H](O)[C@@H](OCc3cccc4ccccc34)[C@H](N)C[C@@H]2N)O[C@H](CO)[C@@H](OCc2cccc3ccccc23)[C@@H]1OCc1cccc2ccccc12 | 32 (≈ 43 µM) | 128 (≈ 172 µM) | 8 (≈ 10.8 µM) | 32 (≈ 43 µM) | 128 (≈ 172 µM) | 8 (≈ 10.8 µM) | 16 (≈ 21.5 µM) | 2 (≈ 2.69 µM) | 32 (≈ 43 µM) | 4 (≈ 5.38 µM) | 32 (≈ 43 µM) | 32 (≈ 43 µM) | 8 (≈ 10.8 µM) | 16 (≈ 21.5 µM) | 16 (≈ 21.5 µM) | 1 (≈ 1.34 µM) | 16 (≈ 21.5 µM) |
| CCCCCCO[C@@H]1[C@@H](N)[C@@H](O[C@H]2[C@H](O)[C@@H](OCCCCCC)[C@H](N)C[C@@H]2N)O[C@H](CN)[C@H]1O | 128 (≈ 261 µM) | > 128 | 128 (≈ 261 µM) | > 128 | > 128 | 128 (≈ 261 µM) | 128 (≈ 261 µM) | 128 (≈ 261 µM) | > 128 | > 128 | > 128 | 128 (≈ 261 µM) | > 128 | > 128 | 128 (≈ 261 µM) | > 128 | 128 (≈ 261 µM) |
| NC[C@H]1O[C@H](O[C@H]2[C@H](O)[C@@H](OCc3cccc4ccccc34)[C@H](N)C[C@@H]2N)[C@H](N)[C@@H](OCc2cccc3ccccc23)[C@@H]1O | 8 (≈ 13.3 µM) | > 128 | 16 (≈ 26.5 µM) | 64 (≈ 106 µM) | > 128 | 16 (≈ 26.5 µM) | 32 (≈ 53.1 µM) | 8 (≈ 13.3 µM) | 32 (≈ 53.1 µM) | 8 (≈ 13.3 µM) | > 128 | 8 (≈ 13.3 µM) | 32 (≈ 53.1 µM) | 16 (≈ 26.5 µM) | 16 (≈ 26.5 µM) | 16 (≈ 26.5 µM) | 32 (≈ 53.1 µM) |
| N[C@H]1[C@@H](O[C@H]2[C@H](O)[C@@H](OCc3ccc4ccccc4c3)[C@H](N)C[C@@H]2N)O[C@H](CO)[C@@H](O)[C@@H]1OCc1ccc2ccccc2c1 | 16 (≈ 26.5 µM) | > 128 | 32 (≈ 53 µM) | 64 (≈ 106 µM) | > 128 | 32 (≈ 53 µM) | 128 (≈ 212 µM) | 8 (≈ 13.3 µM) | 128 (≈ 212 µM) | 16 (≈ 26.5 µM) | 128 (≈ 212 µM) | 16 (≈ 26.5 µM) | 32 (≈ 53 µM) | 16 (≈ 26.5 µM) | 64 (≈ 106 µM) | 64 (≈ 106 µM) | 64 (≈ 106 µM) |
| NC[C@H]1O[C@H](O[C@H]2[C@H](O)[C@@H](OCc3ccc4ccccc4c3)[C@H](N)C[C@@H]2N)[C@H](N)[C@@H](OCc2ccc3ccccc3c2)[C@@H]1O | 16 (≈ 26.5 µM) | ≥ 128 | 8 (≈ 13.3 µM) | 128 (≈ 212 µM) | > 128 | 8 (≈ 13.3 µM) | 64 (≈ 106 µM) | 8 (≈ 13.3 µM) | 128 (≈ 212 µM) | 4 (≈ 6.64 µM) | > 128 | 16 (≈ 26.5 µM) | 8 (≈ 13.3 µM) | 8 (≈ 13.3 µM) | 64 (≈ 106 µM) | 64 (≈ 106 µM) | 64 (≈ 106 µM) |
